Experimental data taken from ChEMBL document CHEMBL1155415, “Synthesis, characterization, and in vitro antimicrobial activities of 5-alkenyl/hydroxyalkenyl-2-phenylamine-1,3,4-oxadiazoles and thiadiazoles” (2010).
In brackets after ≈: the same amount, converted by molar mass.

Tests used:
Type in all cases: functional
Talaromyces marneffei [1] = assay: Ratio of MFC to MIC for Penicillium marneffei
Summary of the method: (§1)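 MFC: 0.1 ml from each MIC tube was spread on agar and colonies were counted after 48 h at 35 °C. MFC is the lowest concentration killing 99.9% of the inoculum. The MFC/MIC ratio was then calculated to classify activity as fungistatic or fungicidal.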

Staphylococcus aureus [2] = assay: Antibacterial activity against Staphylococcus aureus ATCC 25923 after 24 hrs by disc diffusion method
Summary of the method: (§2)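 Agar disc diffusion. A standard inoculum of […] c.f.u./ml (0.5 McFarland) was spread evenly on agar. 6 mm Whatman no. 1 paper discs, dry-heat sterilized (140 °C, 1 h), were soaked in test compound and placed on nutrient agar. Plates were inverted and incubated 24 h at 37 °C. Read-out: diameter of the inhibition zone.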

Streptococcus pyogenes [3] = assay: Antibacterial activity against Streptococcus pyogenes after 18 to 24 hrs
[4] = system: Trichophyton mentagrophytes; assay: Ratio of MFC to MIC for Trichophyton mentagrophytes; summary of the method: as §1
Klebsiella pneumoniae [5] = assay: Antibacterial activity against Klebsiella pneumoniae after 24 hrs by disc diffusion method; summary of the method: as §2
Pseudomonas aeruginosa [6] = assay: Antibacterial activity against Pseudomonas aeruginosa ATCC 27853 after 24 hrs by two fold dilution technique; settings: ATCC 27853, 24 h
Summary of the method: (§3)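 Broth dilution MIC. Nutrient broth held log two-fold serial dilutions of compound and was inoculated with about 5 × 10⁵ c.f.u./ml of actively dividing bacteria. Incubation was 24 h at 37 °C, with growth checked visually and spectrophotometrically. MIC is the lowest concentration arresting growth.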

[7] = system: Trichophyton mentagrophytes; assay: Antifungal activity against Trichophyton mentagrophytes after 48 hrs by disk diffusion method
Summary of the method: (§4)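 Agar well diffusion with compounds in DMSO. The dish was lawned with a saline spore suspension, excess decanted, and dried 1 h at 37 °C. Wells were punched. Read-out: inhibition zone in mm. Griseofulvin served as standard and DMSO as negative control.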

Escherichia coli [8] = assay: Antibacterial activity against Escherichia coli ATCC 25922 after 24 hrs by disc diffusion method; summary of the method: as §2
Streptococcus pyogenes [9] = assay: Antibacterial activity against Streptococcus pyogenes after 24 hrs by disc diffusion method; summary of the method: as §2
Escherichia coli [10] = assay: Antibacterial activity against Escherichia coli ATCC 25922 after 24 hrs by two fold dilution technique; settings: ATCC 25922, 24 h; summary of the method: as §3
Klebsiella pneumoniae [11] = assay: Antibacterial activity against Klebsiella pneumoniae after 18 to 24 hrs
Candida albicans [12] = assay: Ratio of MFC to MIC for Candida albicans; summary of the method: as §1
Aspergillus fumigatus [13] = assay: Ratio of MFC to MIC for Aspergillus fumigatus; summary of the method: as §1
Streptococcus pyogenes [14] = assay: Antibacterial activity against Streptococcus pyogenes after 24 hrs by two fold dilution technique; summary of the method: as §3
Pseudomonas aeruginosa [15] = assay: Antibacterial activity against Pseudomonas aeruginosa ATCC 27853 after 18 to 24 hrs
Klebsiella pneumoniae [16] = assay: Antibacterial activity against Klebsiella pneumoniae after 24 hrs by two fold dilution technique; summary of the method: as §3
Pseudomonas aeruginosa [17] = assay: Antibacterial activity against Pseudomonas aeruginosa ATCC 27853 after 24 hrs by disc diffusion method; summary of the method: as §2
Escherichia coli [18] = assay: Antibacterial activity against Escherichia coli ATCC 25922 after 18 to 24 hrs
Candida albicans [19] = assay: Antifungal activity against Candida albicans after 48 hrs by two fold dilution technique
Summary of the method: (§5)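 Broth MIC. Broth with log two-fold serial dilutions of compound was inoculated with about 1.6 × 10⁴–6 × 10⁴ c.f.u./ml of fungus and incubated 48 h at 35 °C. MIC is the lowest concentration arresting fungal growth.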

Talaromyces marneffei [20] = assay: Antifungal activity against Penicillium marneffei after 48 hrs by two fold dilution technique; summary of the method: as §5
Talaromyces marneffei [21] = assay: Antifungal activity against Penicillium marneffei after 48 hrs by disk diffusion method; summary of the method: as §4
Staphylococcus aureus [22] = assay: Antibacterial activity against Staphylococcus aureus ATCC 25923 after 24 hrs by two fold dilution technique; settings: ATCC 25923, 24 h; summary of the method: as §3
[23] = system: Trichophyton mentagrophytes; assay: Antifungal activity against Trichophyton mentagrophytes after 48 hrs by two fold dilution technique; summary of the method: as §5
Candida albicans [24] = assay: Antifungal activity against Candida albicans after 48 hrs by disk diffusion method; summary of the method: as §4
Staphylococcus aureus [25] = assay: Antibacterial activity against Staphylococcus aureus ATCC 25923 after 18 to 24 hrs
Aspergillus fumigatus [26] = assay: Antifungal activity against Aspergillus fumigatus after 48 hrs by two fold dilution technique; summary of the method: as §5
Aspergillus fumigatus [27] = assay: Antifungal activity against Aspergillus fumigatus after 48 hrs by disk diffusion method; summary of the method: as §4

Compound | Ratio (Talaromyces marneffei [1]) | diameter of the inhibition zone (DIZ) (Staphylococcus aureus [2]) [mm] | MBC (Streptococcus pyogenes [3]) [µg/mL] | Ratio [4] | diameter of the inhibition zone (DIZ) (Klebsiella pneumoniae [5]) [mm] | MIC (Pseudomonas aeruginosa [6]) [µg/mL] | diameter of the inhibition zone (DIZ) [7] [mm] | diameter of the inhibition zone (DIZ) (Escherichia coli [8]) [mm] | diameter of the inhibition zone (DIZ) (Streptococcus pyogenes [9]) [mm] | MIC (Escherichia coli [10]) [µg/mL] | MBC (Klebsiella pneumoniae [11]) [µg/mL] | Ratio (Candida albicans [12]) | Ratio (Aspergillus fumigatus [13]) | MIC (Streptococcus pyogenes [14]) [µg/mL] | MBC (Pseudomonas aeruginosa [15]) [µg/mL] | MIC (Klebsiella pneumoniae [16]) [µg/mL] | diameter of the inhibition zone (DIZ) (Pseudomonas aeruginosa [17]) [mm] | MBC (Escherichia coli [18]) [µg/mL] | MFC (Candida albicans [19]) [µg/mL] | MIC (Candida albicans [19]) [µg/mL] | further results
C=CCCCCCCCCc1nnc(Nc2ccccc2)s1 | 4 | 13.1 | 50 (≈ 158 µM) | 2 | 12.8 | 12.5 (≈ 39.6 µM) | 14.1 | 15.2 | 13.5 | 25 (≈ 79.2 µM) | 50 (≈ 158 µM) | 2 | 4 | 25 (≈ 79.2 µM) | 25 (≈ 79.2 µM) | 25 (≈ 79.2 µM) | 17.2 | 100 (≈ 317 µM) | 50 (≈ 158 µM) | 25.5 (≈ 80.8 µM) | MFC (Talaromyces marneffei [20]): 100 µg/mL (≈ 317 µM); MIC (Talaromyces marneffei [20]): 25 µg/mL (≈ 79.2 µM); diameter of the inhibition zone (DIZ) (Talaromyces marneffei [21]): 10.2 mm; MIC (Staphylococcus aureus [22]): 12.5 µg/mL (≈ 39.6 µM); MFC [23]: 50 µg/mL (≈ 158 µM); MIC [23]: 25 µg/mL (≈ 79.2 µM); diameter of the inhibition zone (DIZ) (Candida albicans [24]): 19.5 mm; MBC (Staphylococcus aureus [25]): 25 µg/mL (≈ 79.2 µM); MFC (Aspergillus fumigatus [26]): 100 µg/mL (≈ 317 µM); MIC (Aspergillus fumigatus [26]): 25 µg/mL (≈ 79.2 µM); diameter of the inhibition zone (DIZ) (Aspergillus fumigatus [27]): 16.5 mm
CCCCC/C=C\CCC(O)CCCCCCCc1nnc(Nc2ccccc2)s1 (stereo not drawn) | 4 | 20.8 | 25 (≈ 58.2 µM) | 4 | 19.9 | 6.25 (≈ 14.5 µM) | 19 | 22.9 | 21.1 | 6.25 (≈ 14.5 µM) | 6.25 (≈ 14.5 µM) | 2 | 2 | 6.25 (≈ 14.5 µM) | 25 (≈ 58.2 µM) | 6.25 (≈ 14.5 µM) | 25.9 | 12.5 (≈ 29.1 µM) | 50 (≈ 116 µM) | 25 (≈ 58.2 µM) | MFC (Talaromyces marneffei [20]): 100 µg/mL (≈ 233 µM); MIC (Talaromyces marneffei [20]): 25 µg/mL (≈ 58.2 µM); diameter of the inhibition zone (DIZ) (Talaromyces marneffei [21]): 15.2 mm; MIC (Staphylococcus aureus [22]): 6.25 µg/mL (≈ 14.5 µM); MFC [23]: 100 µg/mL (≈ 233 µM); MIC [23]: 25 µg/mL (≈ 58.2 µM); diameter of the inhibition zone (DIZ) (Candida albicans [24]): 24.9 mm; MBC (Staphylococcus aureus [25]): 12.5 µg/mL (≈ 29.1 µM); MFC (Aspergillus fumigatus [26]): 50 µg/mL (≈ 116 µM); MIC (Aspergillus fumigatus [26]): 25 µg/mL (≈ 58.2 µM); diameter of the inhibition zone (DIZ) (Aspergillus fumigatus [27]): 21.8 mm
CCCCCCCC/C=C\CCCCCCCc1nnc(Nc2ccccc2)s1 | 2 | 12.9 | 100 (≈ 242 µM) | 2 | 12.1 | 12.5 (≈ 30.2 µM) | 20.3 | 14.8 | 13.1 | 25 (≈ 60.4 µM) | 50 (≈ 121 µM) | 2 | 4 | 12.5 (≈ 30.2 µM) | 25 (≈ 60.4 µM) | 25 (≈ 60.4 µM) | 16.3 | 50 (≈ 121 µM) | 12.5 (≈ 30.2 µM) | 6.25 (≈ 15.1 µM) | MFC (Talaromyces marneffei [20]): 12.5 µg/mL (≈ 30.2 µM); MIC (Talaromyces marneffei [20]): 6.25 µg/mL (≈ 15.1 µM); diameter of the inhibition zone (DIZ) (Talaromyces marneffei [21]): 16.1 mm; MIC (Staphylococcus aureus [22]): 12.5 µg/mL (≈ 30.2 µM); MFC [23]: 12.5 µg/mL (≈ 30.2 µM); MIC [23]: 6.25 µg/mL (≈ 15.1 µM); diameter of the inhibition zone (DIZ) (Candida albicans [24]): 27.2 mm; MBC (Staphylococcus aureus [25]): 25 µg/mL (≈ 60.4 µM); MFC (Aspergillus fumigatus [26]): 25 µg/mL (≈ 60.4 µM); MIC (Aspergillus fumigatus [26]): 6.25 µg/mL (≈ 15.1 µM); diameter of the inhibition zone (DIZ) (Aspergillus fumigatus [27]): 23.8 mm
